Measured values taken from ChEMBL document CHEMBL1143718, “Synthesis and structure-activity relationships study of novel anti-tumor carbamate anhydrovinblastine analogues” (Bioorg Med Chem, 2007).

What was measured:
A549 [1] = assay: Cytotoxicity against human A549 cells after 72 hrs by SRB assay; assay type: functional, cell-based; settings: A549, 72 h
Procedure, shortened: (§1)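 Ditartrate salts tested. ATCC A549 or HeLa cells seeded at 6000 cells/well and attached overnight, then treated in triplicate with graded concentrations, 37 °C, 72 h. Fixed with 10% TCA at 4 °C for 60 min, stained with 0.4% SRB, bound dye dissolved in Tris, A515 read. IC50 by Logit method, mean of three independent tests.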

HeLa = assay: Cytotoxicity against human HeLa cells after 72 hrs by SRB assay; assay type: functional, cell-based; procedure, shortened: as §1
A549 [2] = assay: Antitumor activity in nude BALB/c mouse bearing A549 cell xenografts assessed as tumor growth inhibition at 6 mg/kg, iv after 12 days; assay type: functional, Homo sapiens; settings: A549, 288 h
Procedure, shortened: (§2)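 A549 s.c. axillary xenografts (2.5 × 10^6 cells) in female 7-week-old SPF BALB/cA-nude mice. Single i.v. dose on day 1 once tumors reached 100-300 mm3. Inhibition = (control mean relative tumor volume − treated)/control × 100%, on day 12 after dosing. Groups of 6, controls 12. Significance by Student's t test.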

Mus musculus [3] = assay: Effect on Body weight in nude BALB/c mouse bearing A549 cell xenografts at 3 mg/kg, iv; assay type: functional
Procedure, shortened: (§3)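 Female 7-week-old SPF BALB/cA-nude mice (18-22 g), 2.5 × 10^6 A549 cells implanted s.c. in axilla. Dosing at tumor volume 100-300 mm3, single i.v. dose on day 1. Tumor volume and body weight measured three times a week. Relative tumor volume and body weight reported initial/end. Groups of 6 treated, 12 controls. Means ± SD.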

A549 [4] = assay: Antitumor activity in nude BALB/c mouse bearing A549 cell xenografts assessed as relative tumor volume at 6 mg/kg, iv; assay type: functional, Homo sapiens; procedure, shortened: as §3
Mus musculus [5] = assay: Effect on Body weight in nude BALB/c mouse bearing A549 cell xenografts at 1.5 mg/kg, iv; assay type: functional; procedure, shortened: as §3
A549 [6] = assay: Antitumor activity in nude BALB/c mouse bearing A549 cell xenografts assessed as relative tumor volume at 1.5 mg/kg, iv; assay type: functional, Homo sapiens; procedure, shortened: as §3
Mus musculus [7] = assay: Effect on Body weight in nude BALB/c mouse bearing A549 cell xenografts at 6 mg/kg, iv; assay type: functional; procedure, shortened: as §3
A549 [8] = assay: Antitumor activity in nude BALB/c mouse bearing A549 cell xenografts assessed as tumor growth inhibition at 1.5 mg/kg, iv after 12 days; assay type: functional, Homo sapiens; settings: A549, 288 h; procedure, shortened: as §2
A549 [9] = assay: Antitumor activity in nude BALB/c mouse bearing A549 cell xenografts assessed as tumor growth inhibition at 3 mg/kg, iv after 12 days; assay type: functional, Homo sapiens; settings: A549, 288 h; procedure, shortened: as §2
A549 [10] = assay: Antitumor activity in nude BALB/c mouse bearing A549 cell xenografts assessed as relative tumor volume at 3 mg/kg, iv; assay type: functional, Homo sapiens; procedure, shortened: as §3
A549 [11] = assay: Antitumor activity in nude BALB/c mouse bearing A549 cell xenografts assessed as tumor growth inhibition at 10 mg/kg, iv after 12 days; assay type: functional, Homo sapiens; settings: A549, 288 h
Procedure, shortened: (§4)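 Female 7-week-old SPF BALB/cA nude mice (18-22 g) received 2.5 × 10^6 A549 cells subcutaneously in the axilla. Once tumors reached 100-300 mm3, they were dosed iv at 10 mg/kg on days 1 and 4 (6 mice; 12 controls). Tumor volume and body weight were measured three times weekly. Inhibition was computed from mean relative tumor volume versus control on day 12 after dosing. Means ± SD, Student's t test.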

Mus musculus [12] = assay: Effect on Body weight in nude BALB/c mouse bearing A549 cell xenografts at 10 mg/kg, iv; assay type: functional; procedure, shortened: as §4
A549 [13] = assay: Antitumor activity in nude BALB/c mouse bearing A549 cell xenografts assessed as relative tumor volume at 10 mg/kg, iv; assay type: functional, Homo sapiens; procedure, shortened: as §4

| Compound | IC50 (A549 [1]) | IC50 (HeLa) | further results |
| --- | --- | --- | --- |
| CCC1=C[C@@H]2CN(CCc3c([nH]c4ccccc34)[C@@](C(=O)OC)(c3cc4c(cc3OC)N(C)[C@H]3[C@](O)(CNC(=O)OCc5ccc6c(c5)OCO6)[C@H](OC(C)=O)[C@]5(CC)C=CCN6CC[C@]43[C@@H]65)C2)C1 | 75 nM | 17 nM |  |
| CCCCCOC(=O)NC[C@]1(O)[C@H](OC(C)=O)[C@]2(CC)C=CCN3CC[C@@]4(c5cc([C@@]6(C(=O)OC)C[C@@H]7C=C(CC)CN(CCc8c6[nH]c6ccccc86)C7)c(OC)cc5N(C)[C@@H]14)[C@@H]32 | 426 nM | 184 nM |  |
| CCC1=C[C@@H]2CN(CCc3c([nH]c4ccccc34)[C@@](C(=O)OC)(c3cc4c(cc3OC)N(C)[C@H]3[C@](O)(CNC(=O)OCC(C)C)[C@H](OC(C)=O)[C@]5(CC)C=CCN6CC[C@]43[C@@H]65)C2)C1 | 66 nM | 67 nM |  |
| CCC1=C[C@@H]2CN(CCc3c([nH]c4ccccc34)[C@@](C(=O)OC)(c3cc4c(cc3OC)N(C)[C@H]3[C@](O)(CNC(=O)OC)[C@H](OC(C)=O)[C@]5(CC)C=CCN6CC[C@]43[C@@H]65)C2)C1 | 38 nM | 9 nM | inhibition in vivo at 6 mg/kg (A549 [2]): 68.5%; Activity (Mus musculus [3]): 20.4 g; Activity (A549 [4]): 3.48; Activity (Mus musculus [5]): 21.3 g; Activity (A549 [6]): 8.18; Activity (Mus musculus [7]): 18.8 g; inhibition in vivo at 1.5 mg/kg (A549 [8]): 26%; inhibition in vivo at 3 mg/kg (A549 [9]): 37.1%; Activity (A549 [10]): 6.96 |
| CCC1=C[C@@H]2CN(CCc3c([nH]c4ccccc34)[C@@](C(=O)OC)(c3cc4c(cc3OC)N(C)[C@H]3[C@](O)(CNC(=O)OC(C)(C)C)[C@H](OC(C)=O)[C@]5(CC)C=CCN6CC[C@]43[C@@H]65)C2)C1 | 604 nM | 96 nM |  |
| CCC1=C[C@@H]2CN(CCc3c([nH]c4ccccc34)[C@@](C(=O)OC)(c3cc4c(cc3OC)N(C)[C@H]3[C@](O)(CNC(=O)Oc5ccccc5)[C@H](OC(C)=O)[C@]5(CC)C=CCN6CC[C@]43[C@@H]65)C2)C1 | 110 nM | 199 nM |  |
| CCC1=C[C@@H]2CN(CCc3c([nH]c4ccccc34)[C@@](C(=O)OC)(c3cc4c(cc3OC)N(C)[C@H]3[C@](O)(CNC(=O)OCc5ccccc5[N+](=O)[O-])[C@H](OC(C)=O)[C@]5(CC)C=CCN6CC[C@]43[C@@H]65)C2)C1 | 61 nM | 66 nM |  |
| CCC1=C[C@@H]2CN(CCc3c([nH]c4ccccc34)[C@@](C(=O)OC)(c3cc4c(cc3OC)N(C)[C@H]3[C@](O)(CNC(=O)OC5CCCC5)[C@H](OC(C)=O)[C@]5(CC)C=CCN6CC[C@]43[C@@H]65)C2)C1 | 177 nM | 132 nM |  |
| CCC1=C[C@@H]2CN(C1)Cc1c([nH]c3ccccc13)[C@@](C(=O)OC)(c1cc3c(cc1OC)N(C)[C@H]1[C@@](O)(C(=O)OC)[C@H](OC(C)=O)[C@]4(CC)C=CCN5CC[C@]31[C@@H]54)C2 [VINORELBINE] | 49 nM | 26 nM | inhibition in vivo at 10 mg/kg (A549 [11]): 75.9%; Activity (Mus musculus [12]): 16.4 g; Activity (A549 [13]): 2.66 |
| CCC1=C[C@@H]2CN(CCc3c([nH]c4ccccc34)[C@@](C(=O)OC)(c3cc4c(cc3OC)N(C)[C@H]3[C@](O)(CNC(=O)OCCOC)[C@H](OC(C)=O)[C@]5(CC)C=CCN6CC[C@]43[C@@H]65)C2)C1 | 65 nM | 14 nM |  |
| CCC1=C[C@@H]2CN(CCc3c([nH]c4ccccc34)[C@@](C(=O)OC)(c3cc4c(cc3OC)N(C)[C@H]3[C@](O)(CNC(=O)OCc5ccc(OC)cc5)[C@H](OC(C)=O)[C@]5(CC)C=CCN6CC[C@]43[C@@H]65)C2)C1 | 67 nM | 8 nM |  |
| CCC1=C[C@@H]2CN(CCc3c([nH]c4ccccc34)[C@@](C(=O)OC)(c3cc4c(cc3OC)N(C)[C@H]3[C@](O)(CNC(=O)Oc5ccc(OC)cc5)[C@H](OC(C)=O)[C@]5(CC)C=CCN6CC[C@]43[C@@H]65)C2)C1 | 365 nM | 49 nM |  |
| CCC1=C[C@@H]2CN(CCc3c([nH]c4ccccc34)[C@@](C(=O)OC)(c3cc4c(cc3OC)N(C)[C@H]3[C@](O)(CNC(=O)OCCBr)[C@H](OC(C)=O)[C@]5(CC)C=CCN6CC[C@]43[C@@H]65)C2)C1 | 131 nM | 30 nM |  |
| CCC1=C[C@@H]2CN(CCc3c([nH]c4ccccc34)[C@@](C(=O)OC)(c3cc4c(cc3OC)N(C)[C@H]3[C@](O)(CNC(=O)OCc5ccc([N+](=O)[O-])cc5)[C@H](OC(C)=O)[C@]5(CC)C=CCN6CC[C@]43[C@@H]65)C2)C1 | 38 nM | 10 nM |  |
| CCC1=C[C@@H]2CN(CCc3c([nH]c4ccccc34)[C@@](C(=O)OC)(c3cc4c(cc3OC)N(C)[C@H]3[C@](O)(CNC(=O)OCc5ccccc5OC)[C@H](OC(C)=O)[C@]5(CC)C=CCN6CC[C@]43[C@@H]65)C2)C1 | 200 nM | 69 nM |  |
| CCC1=C[C@@H]2CN(CCc3c([nH]c4ccccc34)[C@@](C(=O)OC)(c3cc4c(cc3OC)N(C)[C@H]3[C@](O)(CNC(=O)OC(C)C)[C@H](OC(C)=O)[C@]5(CC)C=CCN6CC[C@]43[C@@H]65)C2)C1 | 162 nM | 27 nM |  |
| CCOC(=O)NC[C@]1(O)[C@H](OC(C)=O)[C@]2(CC)C=CCN3CC[C@@]4(c5cc([C@@]6(C(=O)OC)C[C@@H]7C=C(CC)CN(CCc8c6[nH]c6ccccc86)C7)c(OC)cc5N(C)[C@@H]14)[C@@H]32 | 51 nM | 16 nM |  |
| CCC1=C[C@@H]2CN(CCc3c([nH]c4ccccc34)[C@@](C(=O)OC)(c3cc4c(cc3OC)N(C)[C@H]3[C@](O)(CNC(=O)Oc5ccccc5OC)[C@H](OC(C)=O)[C@]5(CC)C=CCN6CC[C@]43[C@@H]65)C2)C1 | 609 nM | 148 nM |  |
| CCC1=C[C@@H]2CN(CCc3c([nH]c4ccccc34)[C@@](C(=O)OC)(c3cc4c(cc3OC)N(C)[C@H]3[C@](O)(CNC(=O)OCc5ccccc5)[C@H](OC(C)=O)[C@]5(CC)C=CCN6CC[C@]43[C@@H]65)C2)C1 | 57 nM | 54 nM |  |
| CCC1=C[C@@H]2CN(CCc3c([nH]c4ccccc34)[C@@](C(=O)OC)(c3cc4c(cc3OC)N(C)[C@H]3[C@](O)(CNC(=O)OCc5ccc(Cl)cc5)[C@H](OC(C)=O)[C@]5(CC)C=CCN6CC[C@]43[C@@H]65)C2)C1 | 89 nM | 6 nM |  |
| CCC1=C[C@@H]2CN(CCc3c([nH]c4ccccc34)[C@@](C(=O)OC)(c3cc4c(cc3OC)N(C)[C@H]3[C@](O)(CNC(=O)OC5CCC5)[C@H](OC(C)=O)[C@]5(CC)C=CCN6CC[C@]43[C@@H]65)C2)C1 | 121 nM | 23 nM |  |
| CCC1=C[C@@H]2CN(CCc3c([nH]c4ccccc34)[C@@](C(=O)OC)(c3cc4c(cc3OC)N(C)[C@H]3[C@](O)(CNC(=O)OCC5CC5)[C@H](OC(C)=O)[C@]5(CC)C=CCN6CC[C@]43[C@@H]65)C2)C1 | 61 nM | 13 nM |  |
| CCC1=C[C@@H]2CN(CCc3c([nH]c4ccccc34)[C@@](C(=O)OC)(c3cc4c(cc3OC)N(C)[C@H]3[C@](O)(CNC(=O)OCc5cccc(Cl)c5)[C@H](OC(C)=O)[C@]5(CC)C=CCN6CC[C@]43[C@@H]65)C2)C1 | 203 nM | 39 nM |  |
| CCC1=C[C@@H]2CN(CCc3c([nH]c4ccccc34)[C@@](C(=O)OC)(c3cc4c(cc3OC)N(C)[C@H]3[C@](O)(CNC(=O)OC5CCCCC5)[C@H](OC(C)=O)[C@]5(CC)C=CCN6CC[C@]43[C@@H]65)C2)C1 | 381 nM | 250 nM |  |
